RanGTP-Impb inh = inhibitors of RanGTP-importin-beta interaction, primary screen, biochemical, FRET, CFP-Ran, YFP-importin-beta, homogeneous; hit rate 1.1% among 300,000; AID 2216, 2009; Ran GTPase (GTP-bound) - importin-beta complex; cell-free CFP-Ran/YFP-importin-beta FRET ratio; inhibition, % (no concentration beside the values);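 active = more than half of the replicate wells show a fall in the fluorescence ratio signal beyond about 16%, limit read from the data, passing the limit was not always enough; inconclusive = exactly half of the replicate wells pass the set limit; inactive = fewer than half of replicates pass the limit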;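 also: 0% = DMSO wells and 100% = Ran loaded with GDP instead of GTP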
Runt-CBFb FRET = inhibitors of RUNX1 Runt–CBFb binding, primary screen, biochemical, FRET, Cerulean-Runt, Venus-CBFb, uHTS. Runt-related transcription factor 1 (Homo sapiens) + Core-binding factor subunit beta …. Cerulean-Runt/Venus-CBFb FRET ratio 530/480, 1 h. inhibition, % at 20 µM. hit rate 0.46% among 220,000. AID 1496, 2009;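 active = inhibition over about 50% at 20 µM in the single-dose screen, limit read from the data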;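 also: 0% = DMSO wells and 100% = excess unlabeled CBFb competitor control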
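test system = Cerulean-Runt domain fusion protein, energy donor | probe or stimulus = Venus-CBFb binding partner, 100 nM | incubation = two 1 h room-temperature incubations shielded from light | detection = fluorescence energy transfer, 422 nm excitation, 530/480 nm emission | measure = loss of energy transfer signal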
Hck Nef HTS = inhibitors of Nef-activated human Hck kinase, primary screen, biochemical, Z-Lyte FRET, 384-well, Hck-YEEI; Tyrosine-protein kinase HCK (Homo sapiens), P08631; Recombinant Hck-YEEI plus Nef, Z-Lyte FRET kinase assay; inhibition, % at 20 µM; hit rate 0.68% among 220,000; AID 463187, 2010;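 active = Hck-Nef kinase inhibition above about 50%, limit read from the data; inactive = inhibition below that limit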;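 also: 0% = DMSO with Hck plus Nef and 100% = Hck alone without Nef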
eIF4E 4G PPI = eIF4E–eIF4G protein interaction inhibitors, primary screen, biochemical, uHTS, TR-FRET, eIF4GI fragment; Eukaryotic translation initiation factor 4E (Mus musculus) + Eukaryotic translation …; TR-FRET eIF4E-eIF4GI(517-606) binding, 2 h; inhibition, % at 21.7 µM; hit rate 0.37% among 220,000; AID 782, 2007;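 active = inhibition above about 30%, limit read from the data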;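 also: 0% = full FRET control wells and 100% = background wells lacking eIF4GI fragment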
Target sequence (P63073 whole entry, looked up, the tested form may be a part): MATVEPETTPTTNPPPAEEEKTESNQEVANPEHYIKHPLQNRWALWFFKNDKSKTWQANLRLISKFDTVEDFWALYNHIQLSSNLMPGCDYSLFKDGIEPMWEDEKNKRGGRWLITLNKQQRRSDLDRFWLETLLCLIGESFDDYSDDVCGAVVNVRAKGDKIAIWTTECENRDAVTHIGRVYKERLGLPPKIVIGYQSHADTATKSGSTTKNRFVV
Target sequence (Q04637 whole entry, looked up, the tested form may be a part): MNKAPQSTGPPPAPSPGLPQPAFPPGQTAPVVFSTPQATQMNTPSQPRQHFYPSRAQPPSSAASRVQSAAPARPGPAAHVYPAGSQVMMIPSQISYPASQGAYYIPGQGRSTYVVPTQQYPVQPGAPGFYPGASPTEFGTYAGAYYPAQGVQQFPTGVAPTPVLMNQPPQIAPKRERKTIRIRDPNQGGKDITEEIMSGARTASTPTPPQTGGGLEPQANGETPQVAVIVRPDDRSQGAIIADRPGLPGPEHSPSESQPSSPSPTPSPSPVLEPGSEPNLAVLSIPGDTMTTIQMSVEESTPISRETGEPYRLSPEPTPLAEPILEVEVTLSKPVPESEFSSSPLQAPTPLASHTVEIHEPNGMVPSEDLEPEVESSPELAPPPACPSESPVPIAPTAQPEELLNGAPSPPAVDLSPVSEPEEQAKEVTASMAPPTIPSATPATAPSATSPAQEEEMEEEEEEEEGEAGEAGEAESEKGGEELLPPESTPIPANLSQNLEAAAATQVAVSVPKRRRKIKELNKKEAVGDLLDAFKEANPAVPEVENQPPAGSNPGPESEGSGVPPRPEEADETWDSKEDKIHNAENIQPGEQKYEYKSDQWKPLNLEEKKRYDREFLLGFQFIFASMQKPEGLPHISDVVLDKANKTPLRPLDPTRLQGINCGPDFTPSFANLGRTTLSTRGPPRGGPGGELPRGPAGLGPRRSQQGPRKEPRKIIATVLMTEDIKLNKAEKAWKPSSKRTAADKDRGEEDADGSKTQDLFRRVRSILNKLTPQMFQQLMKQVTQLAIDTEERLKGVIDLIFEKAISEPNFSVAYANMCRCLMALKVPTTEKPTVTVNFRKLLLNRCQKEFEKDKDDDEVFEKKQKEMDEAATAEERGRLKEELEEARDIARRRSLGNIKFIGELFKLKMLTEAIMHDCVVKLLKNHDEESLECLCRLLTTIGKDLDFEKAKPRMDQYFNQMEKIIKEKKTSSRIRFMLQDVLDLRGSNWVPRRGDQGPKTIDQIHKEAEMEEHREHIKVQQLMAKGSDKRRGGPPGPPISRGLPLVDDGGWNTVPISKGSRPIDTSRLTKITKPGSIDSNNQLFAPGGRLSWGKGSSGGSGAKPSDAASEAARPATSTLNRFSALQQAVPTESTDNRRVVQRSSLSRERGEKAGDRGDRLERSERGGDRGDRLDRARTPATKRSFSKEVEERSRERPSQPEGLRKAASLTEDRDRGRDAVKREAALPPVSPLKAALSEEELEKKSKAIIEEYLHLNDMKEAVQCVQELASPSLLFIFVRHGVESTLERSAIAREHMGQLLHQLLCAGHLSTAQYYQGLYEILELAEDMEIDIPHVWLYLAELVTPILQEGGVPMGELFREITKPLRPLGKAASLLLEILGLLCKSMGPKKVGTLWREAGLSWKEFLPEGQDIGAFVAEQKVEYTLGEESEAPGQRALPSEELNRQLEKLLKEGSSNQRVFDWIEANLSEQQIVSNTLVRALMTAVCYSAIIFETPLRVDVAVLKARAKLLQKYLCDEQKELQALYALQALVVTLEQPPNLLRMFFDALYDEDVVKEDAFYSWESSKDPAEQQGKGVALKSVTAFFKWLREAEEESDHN
Runt-SMMHC FRET = inhibitors of RUNX1 Runt–CBFb-SMMHC binding, primary screen, biochemical, FRET, Cerulean-Runt, Venus-CBFb-SMMHC, uHTS; Runt-related transcription factor 1 (Homo sapiens) + Core-binding factor subunit beta …; Cerulean-Runt/Venus-CBFb-SMMHC FRET ratio 530/480, 1 h; inhibition, % at 20 µM; hit rate 0.74% among 220,000; AID 1434, 2008;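 active = mean inhibition across duplicate retests at 20 µM reaching about 50%, limit read from the data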;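 also: 0% = DMSO wells and 100% = wells with excess untagged CBFb-SMMHC; inhibitors lower the FRET ratio by blocking Runt binding to CBFb-SMMHC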
PERK inh = block of dimerizer-induced PERK translation repression, primary screen, PERK inhibitor project, CHO PERK-DD cells, SEAP luminescence, HTS; Eukaryotic translation initiation factor 2-alpha kinase 3 (Homo sapiens), Q9NZJ5; CHO PERK-DD fusion, SEAP luminescence translation reporter; inhibition, % at 5.6 µM; hit rate 0.17% among 220,000; AID 1416, 2008;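 active = inhibition above the mean inhibition of all tested compounds plus 3 SD, set separately per screening campaign, cut at about 2.9% in these data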;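 also: PERK kinase domain activated by AP20187 dimerizer at 100 nM; 0% = DMSO with dimerizer and 100% = rapamycin at 8.4 µM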
Hck Nef conf = retest of Hck:Nef kinase inhibitor hits, confirmation, biochemical, Z-Lyte FRET, 384-well, p-Tyr peptide counterscreen. shares compounds with Hck Nef HTS. Recombinant Hck-YEEI:Nef, Z-Lyte FRET kinase assay. calls only at 10 µM. hit rate 28% among 1,300;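 active = average inhibition of at least 50%, with Z-scores no higher than 3 in both the phospho-tyrosine peptide and fluorescence counterscreens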
Active calls of the source: *; i = inactive; ? = inconclusive; . = no result shown; + = active, no number; [ ] = another dose, or the depositor's remark. An excerpt weighted towards active compounds, which were near 2.2% of everything screened.

SMILES | RanGTP-Impb inh | Runt-CBFb FRET | Hck Nef HTS | eIF4E 4G PPI | Runt-SMMHC FRET | PERK inh | Hck Nef conf
CC(=O)c1ccc2c(c1)C1C=CCC1C(C(=O)O)N2 (stereo not drawn) | . | 28 | 74* | 31* | 43 | 0 | +
O=C(O)CCN1C(=O)C2C3CC(C2C1=O)C1C(c2ccccc2)c2sc(=O)n(-c4ccccc4)c2SC31 (stereo not drawn) | 9 | 4 | 14 | -3 | 0 | 0 | .
COc1ccccc1C(=O)Oc1cc(N)n(S(=O)(=O)c2ccccc2)n1 | -2 | 5 | 107* | -4 | -5 | 0 | i
COc1ccc(C(OCC2CO2)c2ccc(OC)cc2)cc1 (stereo not drawn) | 6 | -2 | 22 | 2 | -1 | 0 | .
COc1ccc(S(=O)(=O)N2C(=O)/C(=C3\SC(N)=NC3=O)c3ccccc32)cc1 | -3 | -6 | 14 | 2 | -6 | 1 | .
Cc1ccc(-c2cc(C(F)F)n3ncc(C(=O)NCc4ccco4)c3n2)cc1 | . | -11 | 58* | 4 | -28 | 0 | i
COc1ccccc1Nc1ncccc1[N+](=O)[O-] | 2 | . | . | . | . | . | .
S=C(NCc1ccco1)Nc1ccccc1Cl | -4 | 4 | 94* | -4 | -5 | 1 | i
O=C1NC(=S)S/C1=C\C=C\c1ccc([N+](=O)[O-])o1 | . | 41 | 56* | 20 | -9 | 0 | +
COc1cc(/C=C(\C#N)C(=O)NC2CCCCC2)ccc1OCc1ccc(C(=O)O)cc1 | 21* | 1 | 52* | 0 | 2 | 0 | i
COc1c(O)cc2oc(-c3ccc(O)cc3)cc(=O)c2c1O | 13 | 3 | 91* | 2 | 1 | . | +
COc1ccc(CCNc2nc(N3CCCCC3)nc(N3CCCCC3)n2)cc1OC | -5 | -3 | -7 | 5 | -1 | -1 | .
O=C(CSc1nnc(-c2ccco2)c(-c2ccco2)n1)c1ccccc1 | ? | . | 69* | 11 | . | 0 | i
COc1ccc(-n2cccc2/C=C2\C(=N)N3N=C(c4ccco4)SC3=NC2=O)cc1 | -4 | -10 | 93* | 46* | -46 | 1 | +
O=C(CSc1nnc(SCc2ccccc2)s1)N/N=C/c1c[nH]c2ccccc12 | -7 | . | 95* | -3 | -54 | 2 | +
CN1c2ccsc2C(=O)/C(=C\Nc2cccc(C(F)(F)F)c2)S1(=O)=O | 3 | 16 | -10 | -2 | -8 | 1 | .
Cc1cccc(/N=C/c2c(O)[nH]c3ccccc23)n1 | 3 | 1 | 9 | 3 | -1 | 0 | .
CCn1c(CNC(=O)C2CCCCC2)cc2ccccc21 | 3 | . | . | . | . | . | .
N=c1c(C(=O)NCc2ccc3c(c2)OCO3)cc2c(=O)n3ccccc3nc2n1CC1CCCO1 (stereo not drawn) | -13 | . | . | . | . | . | .
CCc1cccc(OCCCN2C(=O)NC(C)(C)C2=O)c1 | -2 | 0 | 0 | 3 | -1 | 1 | .
Cc1ccccc1CN1CCN(S(=O)(=O)c2ccc(F)cc2)CC1 | 0 | -1 | 7 | -2 | -1 | 0 | .
Cc1nn(CC(=O)Nc2ccc3c(c2)oc2ccccc23)c(=O)c2ccccc12 | 0 | -2 | 51* | 5 | 1 | 1 | i
O=C(Nc1cc(S(=O)(=O)N2CCOCC2)ccc1N1CCCC1)c1ccc2c(c1)S(=O)(=O)c1ccccc1C2=O | 4 | 8 | 65* | 4 | -8 | 0 | i
O=C(NC1CCS(=O)(=O)C1)/C(=C\c1ccccc1)NC(=O)c1ccccc1 (stereo not drawn) | -3 | 2 | 0 | 1 | 2 | 0 | .
O=c1ccc(/C=C/c2ccccc2)nn1Cc1ccc(Cl)cc1Cl | 1 | -3 | 2 | -21 | -2 | 1 | .
SMILES | RanGTP-Impb inh | Runt-CBFb FRET | Hck Nef HTS | eIF4E 4G PPI | Runt-SMMHC FRET | PERK inh | Hck Nef conf
Cc1cc(C)c(Nc2cc(S(=O)(=O)O)c(N)c3c2C(=O)c2ccccc2C3=O)c(C)c1 | . | 3 | 84* | 56*[fluorescence artefact?] | -9 | 0 | +
O=C(Nc1nc2ccc(S(=O)(=O)N3CCCC3)cc2s1)c1ccccn1 | 10 | -1 | 57* | 6 | 3 | -1 | i
CC1CCCN(c2sc(S(C)(=O)=O)nc2S(=O)(=O)c2ccc(Cl)cc2)C1 (stereo not drawn) | 5 | . | . | . | . | . | .
Cc1ccc(NC(=O)CN(C)Cc2nc3c(Br)cc(Br)cc3c(=O)[nH]2)cc1 | -4 | -6 | 74* | -5 | -5 | 0 | +
COC(=O)c1sc(-c2ccc(C(C)(C)C)cc2)cc1NC(=O)c1ccccc1C(=O)O | 0 | -12 | 82* | -7 | -11 | 1 | +
Cc1c(C)c2cc(Cl)c(O)c(CN3CCCCC3)c2oc1=O | ? | 35 | 67* | -4 | 89* | -1 | i
COC(=O)CCCC1=CC2=CC(=O)C(C)(OC(=O)c3cccs3)C(=O)C2=CN1Cc1ccc2c(c1)OCO2 (stereo not drawn) | 0 | 1 | 53* | -1 | 0 | . | i
O=C(O)CCc1nnc(SCC(=O)Nc2ccc(Cl)c(C(F)(F)F)c2)[nH]c1=O | 1 | 1 | 32 | -6 | -3 | 0 | .
COc1c2n(C)ccc3c-2n(c(=O)c1=O)c1ccccc31 | 3 | . | . | . | . | . | .
COC(=O)c1c(NC(=O)C2CC2)sc2c1CCN(C(C)=O)C2 | 1 | 0 | 7 | 1 | -8 | 0 | .
O=C(Cn1c2ccccc2c(=O)c2ccccc21)N/N=C/c1cc([N+](=O)[O-])ccc1N1CCCCCC1 | -4 | -44 | 81* | . | -91 | 1 | +
COC(=O)C1=CN(C(C)C)C=C(C(=O)OC)C1c1cccc(OC)c1 | 66* | 72* | 61* | 0 | -16 | 0 | .

Screening data (PubChem BioAssay)
